A word on the IC50: it is the concentration at which inhibition is half-maximal. Lower therefore signals higher potency.

The record followed here is article PMC6904438 (Biochemistry, 2019).

One data set addresses T1, zebrafish HDAC10 (Danio rerio, UniProt F1QCV2).
T1 sequence (F1QCV2 1-675): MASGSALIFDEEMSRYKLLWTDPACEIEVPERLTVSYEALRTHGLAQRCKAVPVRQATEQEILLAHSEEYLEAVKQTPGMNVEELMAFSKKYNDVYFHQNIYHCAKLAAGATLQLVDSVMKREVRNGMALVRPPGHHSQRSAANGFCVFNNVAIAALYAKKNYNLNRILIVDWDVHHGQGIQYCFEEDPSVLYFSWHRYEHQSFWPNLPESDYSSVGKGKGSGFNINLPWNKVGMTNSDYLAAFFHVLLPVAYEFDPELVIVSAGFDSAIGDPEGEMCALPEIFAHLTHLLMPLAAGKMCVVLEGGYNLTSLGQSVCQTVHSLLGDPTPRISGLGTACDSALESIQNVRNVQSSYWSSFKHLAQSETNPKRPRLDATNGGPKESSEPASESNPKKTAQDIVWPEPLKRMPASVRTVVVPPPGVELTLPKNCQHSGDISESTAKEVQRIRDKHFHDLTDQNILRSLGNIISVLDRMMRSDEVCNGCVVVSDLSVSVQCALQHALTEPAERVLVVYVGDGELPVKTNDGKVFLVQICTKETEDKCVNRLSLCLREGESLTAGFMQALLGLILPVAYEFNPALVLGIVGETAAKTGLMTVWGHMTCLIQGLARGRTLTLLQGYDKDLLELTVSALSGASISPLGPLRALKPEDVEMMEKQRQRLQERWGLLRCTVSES
The data set can be described thus: fixed-point N-acetylputrescine hydrolysis assay. Format: biochemical. A digest of the protocol: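 N-acetylputrescine 800 μM added; quenched after 45–60 min with sodium bicarbonate plus dansyl chloride, 50 °C 1 h. Dansylated product quantified by LC-MS; IC50 from logistic nonlinear regression.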

The nature of data set [1]: stability in aqueous solution by mass spectrometry. Type of data set: physicochemical.
[2] abbreviates: ratio of IC50 values against zebrafish HDAC10.

In the case of `NCCCNCCCCCC(=O)C(F)(F)F` [compound 1, 7-[(3-aminopropyl)amino]-1,1,1-trifluoroheptan-2-one], 0.08 ± 0.01 µM corresponded to half-maximal inhibition against zebrafish HDAC10 (IC50). On zebrafish HDAC10 (setting [2]), the “fold greater inhibitory potency than methylketone 2 or methoxymethylketone 3” value is “at least 29 fold”.

As for `CC(=O)CCCCCNCCCN` [compound 2, 7-[(3-aminopropyl)amino]heptan-2-one], inhibition against zebrafish HDAC10 was half-maximal at 2.3 ± 0.2 µM (IC50).

`NCCCNCCCCCS` [compound 6, 5-[(3-aminopropyl)amino]pentane-1-thiol]: half-maximal inhibition at zebrafish HDAC10 (IC50) was put at 0.37 ± 0.02 µM. Also, the “stability in aqueous solution” value in data set [1] is “susceptible to oxidation and begins to forms a disulfide in aqueous solution”.

Molecule `COCC(=O)CCCCCNCCCN` [compound 3, 7-[(3-aminopropyl)amino]-1-methoxyheptan-2-one] yielded an IC50 against zebrafish HDAC10 of 35 ± 0.1 µM.

Regarding `NCCCNCCCCCB(O)O` [compound 4, 5-[(3-aminopropyl)amino]pentylboronic acid], the 50% inhibitory concentration (IC50) against zebrafish HDAC10 is 400 ± 70 µM.

Consider `CC(=O)SCCCCCNCCCN` [compound 7, S-{5-[(3-aminopropyl)amino]pentyl} thioacetate], for which the midpoint of inhibition against zebrafish HDAC10, the IC50, lay at 0.03 ± 0.01 µM. In addition, the “fold difference in potencies between inhibitors 7 and 6” value on zebrafish HDAC10 (setting [2]) is given as 12 fold. The “stability in aqueous solution” value in data set [1] is on record as “stable in aqueous solution”.
